In brackets after ≈: the same amount, converted by molar mass. Where two headings read alike, the source gives them in different places.
Legend:
[1] = tested on: primary human nasal epithelial cells; experiment: Cytotoxicity test; assay type: cell-based; conditions: 5 μM peptide, 3 hours at 37°C, WST-1
In short: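 Primary human nasal epithelial cells were grown to confluency in bronchial epithelial cell medium. Cells were exposed to peptide, then washed three times with PBS. Viability was measured colorimetrically with WST-1 (10% v/v in cell medium). Controls were no peptide (100% viability) and 70% ethanol (total loss of viability). Runs were in triplicate, and treated wells were compared with no-peptide wells by two-tailed paired Student t test.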

A. fumigatus [2] = conditions: EUCAST, ref [27], cited from earlier work
A. fumigatus [3] = experiment: Metabolic assay; assay type: cell-based, Aspergillus fumigatus; conditions: for inhibition of metabolic activity: A. fumigatus strains Af293, CEA10 and DTO342-B2, 1 μM peptide, initial experiments, results not shown
In short: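 A. fumigatus grown 4 days on PDA at 37°C; conidia scraped into saline with 0.002% Tween 20 and counted by haemocytometer. Each well held 5 × 10³ conidia, glucose (final 2%), resazurin and water-diluted peptide. Controls lacked peptide or cells; edge wells held water. Absorbance at 570 nm, corrected for the no-cell control, read repeatedly. Initial strain set tested in duplicate.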

Compound	MIC (A. fumigatus [2]; A. fumigatus DTO 326-I1)	MIC (A. fumigatus [2]; A. fumigatus DTO 327-A8)	inhibition of metabolic activity (A. fumigatus [3])	further results
CCO [EtOH, ethanol]				cell viability, Average (%) ([1]; no peptide = 100% viability, in triplo): 17.5%; cytotoxic effect vs no peptide ([1]; two-tailed paired Student t test): increased cytotoxic activity
CCC(C)n1ncn(-c2ccc(N3CCN(c4ccc(OCC5COC(Cn6cncn6)(c6ccc(Cl)cc6Cl)O5)cc4)CC3)cc2)c1=O (stereo not drawn) [ITC, itraconazole]	Human patient from hematology; Resistant to ITC (>16), POS (1), Intermediate for VRC (2) mg/l	Human ICU patient; Resistant to ITC (>16), POS (0.25), VRC (>16) mg/l		
C[C@@H](c1ncncc1F)[C@](O)(Cn1cncn1)c1ccc(F)cc1F [VRC, voriconazole]	2 µg/mL (≈ 5.73 µM)	Human ICU patient; Resistant to ITC (>16), POS (0.25), VRC (>16) mg/l		
APKAMRRWVQRWIRRWRPKVLQKNNYL-NH2 [CR183]			inhibited the metabolic activity strongly	
LLGDFFRKSKEKIGKEFKRIVQRIKDFLRNLVPRTES-NH2 [LL-37]				concentration at which metabolic activity is inhibited (A. fumigatus [3]; azole-resistant A. fumigatus strains DTO 327-A8 and 326-I1, tested at 1 and 5 μM, 0.125×MM, 105 μM resazurin, 37°C, 27 h, two experiments): did not inhibit metabolic activity
RRWVQRWIRRWRKVAAARRWVQRWIRRWRPKV-NH2 [CR173]			inhibited the metabolic activity strongly	

Reference: paper PMC7657097 (Medical Mycology, 2020)
